Measured values: ChEMBL document CHEMBL5724801, “EUbOPEN Chemogenomics Library - Multiplex” (2024)
“And” between values parts separate entries of the source, which are not always exact repeats. Equal entries are not always repeated.

Test system: Fibroblast
Assay: Multiplex assay against human fibroblast
Type: toxicity, cell-based
Procedure, shortened: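 At seeding, live cells were stained with Hoechst33342, BioTracker Green Microtubule Cytoskeleton Dye, MitoTracker Red and Annexin V Alexa Fluor 680. After compound addition they were imaged on a CQ1 microscope at 37°C and 5% CO2, and CellPathfinder machine-learning gating sorted them into Hoechst high-intensity objects or normal cells, with normal cells further split into healthy, pyknosed or fragmented nuclei and pyknosed cells into mitotic or apoptotic. Tubulin, mitochondrial-mass and membrane-permeability phenotypes are given as per cents of cells with healthy nuclei.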

[1] = 12 h, 1 µM, compound concentration 1 uM
[2] = 12 h, 10 µM, compound concentration 10 uM
[3] = 24 h, 1 µM, compound concentration 1 uM
[4] = 24 h, 10 µM, compound concentration 10 uM
[5] = 48 h, 1 µM, compound concentration 1 uM
[6] = 48 h, 10 µM, compound concentration 10 uM

Q: Which “Population Apoptotic (%)” value [1] does the source give for `COc1ccc2nc3ccc(OC)cc3c(SCCCN)c2c1.Cl` here?
A: 27.78% and 22.73%

Q: And the “Population Fragmented Nuclei (%)” value [1]?
A: 27.67% and 18.52%

Q: And the “Population Healthy Nuclei (%)” value [1]?
A: 58.1% and 71.3%

Q: What about the “Population Hoechst High Intensity Objects (%)” value [1] of the same molecule?
A: 0%

Q: And the “Population Membrane Permeable-Phenotype (%)” value [1]?
A: 4.08% and 5.19%

Q: And the “Population Mitochondria Different-Phenotype (%)” value [1]?
A: 10.88% and 10.39%

Q: And the “Population Mitotic Cells (%)” value [1]?
A: 72.22% and 77.27%

Q: What about the “Population Normal (%)” value [1] of the same molecule?
A: 100%

Q: And the “Population Pyknosed Nuclei (%)” value [1]?
A: 14.23% and 10.19%

Q: What about the “Population Tubulin-Different-Phenotype (%)” value [1] of the same molecule?
A: 28.57% and 25.97%

Q: What about the “Total Cell Count” value [1] of the same molecule?
A: 253 and 216

Q: What about the “Population Apoptotic (%)” value [2] of the same molecule?
A: 50%

Q: And the “Population Fragmented Nuclei (%)” value [2]?
A: 83.22% and 87.99%

Q: What about the “Population Healthy Nuclei (%)” value [2] of the same molecule?
A: 15.99% and 11.88%

Q: What about the “Population Hoechst High Intensity Objects (%)” value [2] of the same molecule?
A: 0.3% and 6.47%

Q: What about the “Population Membrane Permeable-Phenotype (%)” value [2] of the same molecule?
A: 6.17% and 4.52%

Q: What about the “Population Mitochondria Different-Phenotype (%)” value [2] of the same molecule?
A: 24.69% and 15.25%

Q: What about the “Population Mitotic Cells (%)” value [2] of the same molecule?
A: 50%

Q: And the “Population Normal (%)” value [2]?
A: 99.7% and 93.53%

Q: What about the “Population Pyknosed Nuclei (%)” value [2] of the same molecule?
A: 0.79% and 0.13%

Q: What about the “Population Tubulin-Different-Phenotype (%)” value [2] of the same molecule?
A: 53.09% and 68.93%

Q: What about the “Total Cell Count” value [2] of the same molecule?
A: 1016 and 1593

Q: And the “Population Apoptotic (%)” value [3]?
A: 7.41% and 18.18%

Q: What about the “Population Fragmented Nuclei (%)” value [3] of the same molecule?
A: 25% and 14.63%

Q: And the “Population Healthy Nuclei (%)” value [3]?
A: 63.36% and 74.63%

Q: What about the “Population Hoechst High Intensity Objects (%)” value [3] of the same molecule?
A: 0%

Q: What about the “Population Membrane Permeable-Phenotype (%)” value [3] of the same molecule?
A: 4.76% and 3.27%

Q: What about the “Population Mitochondria Different-Phenotype (%)” value [3] of the same molecule?
A: 5.44% and 7.84%

Q: And the “Population Mitotic Cells (%)” value [3]?
A: 92.59% and 81.82%

Q: And the “Population Normal (%)” value [3]?
A: 100%

Q: What about the “Population Pyknosed Nuclei (%)” value [3] of the same molecule?
A: 11.64% and 10.73%

Q: And the “Population Tubulin-Different-Phenotype (%)” value [3]?
A: 25.17% and 21.57%

Q: What about the “Total Cell Count” value [3] of the same molecule?
A: 232 and 205

Q: And the “Population Fragmented Nuclei (%)” value [4]?
A: 83.95% and 88.56%

Q: What about the “Population Healthy Nuclei (%)” value [4] of the same molecule?
A: 15.31% and 11.32%

Q: What about the “Population Hoechst High Intensity Objects (%)” value [4] of the same molecule?
A: 0% and 5.09%

Q: And the “Population Membrane Permeable-Phenotype (%)” value [4]?
A: 1.21% and 3.16%

Q: And the “Population Mitochondria Different-Phenotype (%)” value [4]?
A: 27.27% and 24.21%

Q: And the “Population Mitotic Cells (%)” value [4]?
A: 87.5% and 50%

Q: What about the “Population Normal (%)” value [4] of the same molecule?
A: 100% and 94.91%

Q: And the “Population Pyknosed Nuclei (%)” value [4]?
A: 0.74% and 0.12%

Q: And the “Population Tubulin-Different-Phenotype (%)” value [4]?
A: 47.27% and 59.47%

Q: And the “Total Cell Count” value [4]?
A: 1078 and 1768

Q: What about the “Population Fragmented Nuclei (%)” value [5] of the same molecule?
A: 28.35% and 15.03%

Q: And the “Population Healthy Nuclei (%)” value [5]?
A: 66.14% and 83.42%

Q: What about the “Population Hoechst High Intensity Objects (%)” value [5] of the same molecule?
A: 0%

Q: What about the “Population Membrane Permeable-Phenotype (%)” value [5] of the same molecule?
A: 1.79% and 1.24%

Q: And the “Population Mitotic Cells (%)” value [5]?
A: 71.43% and 100%

Q: And the “Population Normal (%)” value [5]?
A: 100%

Q: What about the “Population Pyknosed Nuclei (%)” value [5] of the same molecule?
A: 5.51% and 1.55%

Q: What about the “Population Tubulin-Different-Phenotype (%)” value [5] of the same molecule?
A: 18.45% and 20.5%

Q: And the “Total Cell Count” value [5]?
A: 254 and 193

Q: What about the “Population Apoptotic (%)” value [6] of the same molecule?
A: 60%

Q: And the “Population Fragmented Nuclei (%)” value [6]?
A: 84.38% and 88.09%

Q: And the “Population Healthy Nuclei (%)” value [6]?
A: 15.23% and 11.61%

Q: What about the “Population Hoechst High Intensity Objects (%)” value [6] of the same molecule?
A: 1.01% and 7.64%

Q: And the “Population Membrane Permeable-Phenotype (%)” value [6]?
A: 2.56% and 4.71%

Q: And the “Population Mitochondria Different-Phenotype (%)” value [6]?
A: 6.67% and 4.19%

Q: And the “Population Mitotic Cells (%)” value [6]?
A: 40%

Q: And the “Population Normal (%)” value [6]?
A: 98.99% and 92.36%

Q: What about the “Population Pyknosed Nuclei (%)” value [6] of the same molecule?
A: 0.39% and 0.3%

Q: What about the “Population Tubulin-Different-Phenotype (%)” value [6] of the same molecule?
A: 27.69% and 51.83%

Q: And the “Total Cell Count” value [6]?
A: 1293 and 1781

Q: For `COc1ccc2c(c1)C(C(=O)N(Cc1ccc(N(C)C)cc1)c1ccc(C(C)C)cc1)CCC2.Cl` (centres undefined), which “Population Apoptotic (%)” value [1] is on record?
A: 57% and 45%

Q: What about the “Population Fragmented Nuclei (%)” value [1] of the same molecule?
A: 15% and 20%

Q: What about the “Population Healthy Nuclei (%)” value [1] of the same molecule?
A: 72% and 55%

Q: And the “Population Hoechst High Intensity Objects (%)” value [1]?
A: 1% and 5%

Q: What about the “Population Membrane Permeable-Phenotype (%)” value [1] of the same molecule?
A: 1% and 5%

Q: And the “Population Mitochondria Different-Phenotype (%)” value [1]?
A: 7% and 15%

Q: And the “Population Mitotic Cells (%)” value [1]?
A: 42% and 54%

Q: What about the “Population Normal (%)” value [1] of the same molecule?
A: 98% and 94%

Q: And the “Population Pyknosed Nuclei (%)” value [1]?
A: 11% and 23%

Q: And the “Population Tubulin-Different-Phenotype (%)” value [1]?
A: 22% and 57%

Q: What about the “Total Cell Count” value [1] of the same molecule?
A: 163 and 138

Q: What about the “Population Apoptotic (%)” value [2] of the same molecule?
A: 58% and 53%

Q: What about the “Population Fragmented Nuclei (%)” value [2] of the same molecule?
A: 17% and 38%

Q: And the “Population Healthy Nuclei (%)” value [2]?
A: 69% and 51%

Q: What about the “Population Hoechst High Intensity Objects (%)” value [2] of the same molecule?
A: 1% and 2%

Q: And the “Population Membrane Permeable-Phenotype (%)” value [2]?
A: 0% and 6%

Q: What about the “Population Mitochondria Different-Phenotype (%)” value [2] of the same molecule?
A: 12% and 14%

Q: And the “Population Mitotic Cells (%)” value [2]?
A: 41% and 46%

Q: And the “Population Normal (%)” value [2]?
A: 98% and 97%

Q: And the “Population Pyknosed Nuclei (%)” value [2]?
A: 13% and 10%

Q: What about the “Population Tubulin-Different-Phenotype (%)” value [2] of the same molecule?
A: 67% and 77%

Q: What about the “Total Cell Count” value [2] of the same molecule?
A: 181 and 148

Q: And the “Population Apoptotic (%)” value [3]?
A: 55%

Q: What about the “Population Fragmented Nuclei (%)” value [3] of the same molecule?
A: 11% and 19%

Q: And the “Population Healthy Nuclei (%)” value [3]?
A: 77% and 59%

Q: And the “Population Hoechst High Intensity Objects (%)” value [3]?
A: 1% and 3%

Q: What about the “Population Membrane Permeable-Phenotype (%)” value [3] of the same molecule?
A: 0% and 2%

Q: And the “Population Mitochondria Different-Phenotype (%)” value [3]?
A: 5% and 11%

Q: And the “Population Mitotic Cells (%)” value [3]?
A: 44%

Q: What about the “Population Normal (%)” value [3] of the same molecule?
A: 98% and 96%

Q: What about the “Population Pyknosed Nuclei (%)” value [3] of the same molecule?
A: 11% and 20%

Q: And the “Population Tubulin-Different-Phenotype (%)” value [3]?
A: 25% and 41%

Q: What about the “Total Cell Count” value [3] of the same molecule?
A: 156 and 136

Q: What about the “Population Apoptotic (%)” value [4] of the same molecule?
A: 50% and 42%

Q: And the “Population Fragmented Nuclei (%)” value [4]?
A: 17% and 39%

Q: And the “Population Healthy Nuclei (%)” value [4]?
A: 72% and 55%

Q: What about the “Population Hoechst High Intensity Objects (%)” value [4] of the same molecule?
A: 3% and 2%

Q: And the “Population Membrane Permeable-Phenotype (%)” value [4]?
A: 0% and 2%

Q: And the “Population Mitochondria Different-Phenotype (%)” value [4]?
A: 15% and 12%

Q: What about the “Population Mitotic Cells (%)” value [4] of the same molecule?
A: 50% and 57%

Q: And the “Population Normal (%)” value [4]?
A: 96% and 97%

Q: And the “Population Pyknosed Nuclei (%)” value [4]?
A: 10% and 4%

Q: And the “Population Tubulin-Different-Phenotype (%)” value [4]?
A: 63% and 85%

Q: What about the “Total Cell Count” value [4] of the same molecule?
A: 180 and 148

Q: What about the “Population Apoptotic (%)” value [5] of the same molecule?
A: 66% and 52%

Q: What about the “Population Fragmented Nuclei (%)” value [5] of the same molecule?
A: 17% and 26%

Q: And the “Population Healthy Nuclei (%)” value [5]?
A: 75% and 61%

Q: And the “Population Hoechst High Intensity Objects (%)” value [5]?
A: 1%

Q: And the “Population Membrane Permeable-Phenotype (%)” value [5]?
A: 1% and 5%

Q: What about the “Population Mitochondria Different-Phenotype (%)” value [5] of the same molecule?
A: 3% and 13%

Q: And the “Population Mitotic Cells (%)” value [5]?
A: 33% and 47%

Q: What about the “Population Normal (%)” value [5] of the same molecule?
A: 98%

Q: And the “Population Pyknosed Nuclei (%)” value [5]?
A: 6% and 12%

Q: And the “Population Tubulin-Different-Phenotype (%)” value [5]?
A: 27% and 46%

Q: What about the “Total Cell Count” value [5] of the same molecule?
A: 180 and 152

Q: And the “Population Apoptotic (%)” value [6]?
A: 71% and 75%

Q: What about the “Population Fragmented Nuclei (%)” value [6] of the same molecule?
A: 21% and 45%

Q: What about the “Population Healthy Nuclei (%)” value [6] of the same molecule?
A: 71% and 52%

Q: And the “Population Hoechst High Intensity Objects (%)” value [6]?
A: 4% and 0%

Q: What about the “Population Membrane Permeable-Phenotype (%)” value [6] of the same molecule?
A: 0% and 3%

Q: What about the “Population Mitochondria Different-Phenotype (%)” value [6] of the same molecule?
A: 8%

Q: And the “Population Mitotic Cells (%)” value [6]?
A: 28% and 25%

Q: And the “Population Normal (%)” value [6]?
A: 95% and 99%

Q: What about the “Population Pyknosed Nuclei (%)” value [6] of the same molecule?
A: 7% and 2%

Q: And the “Population Tubulin-Different-Phenotype (%)” value [6]?
A: 71% and 81%

Q: What about the “Total Cell Count” value [6] of the same molecule?
A: 203 and 174
